Laboratory results as given in ChEMBL document CHEMBL3244334, “Synthesis of pyridinium analogues of acetylcholine and their interactions with intestinal muscarinic receptors” (J Med Chem, 1979).
Calls of active or inactive are those of the source. The calls are words filed in the database; no cut-off is given here.

How the values were obtained:
[1] = (§1) Competitive antagonist activity at muscarinic acetylcholine receptor in guinea pig ileum assessed as inhibition of acetyl-beta-methylcholine-induced longitudinal muscle contraction administered 10 mins prior to acetyl-beta-methylcholine induction measured every 20 mins in presence of 10 uM competitive nicotinic antagonist hexamethonium chloride; format: tissue-based; settings: Cavia porcellus, read-out: pA2 (converted)
In short: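 Ileal muscle was pretreated for 10 min with a single antagonist dose, then a cumulative acetyl-β-methylcholine concentration-response curve was run, with 10 μM hexamethonium chloride in the bath. Lachesine was the reference antagonist, run the same way. Rightward shift of the log concentration-response curves and any change in shape or maximum were assessed. Values are means ± SD.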

[2] = as §1, with “1-(2-acetoxyethyl)pyridinium iodide-induced” for “acetyl-beta-methylcholine-induced”, “1-(2-acetoxyethyl)pyridinium iodide” for “acetyl-beta-methylcholine”; format: tissue-based; settings: Cavia porcellus, read-out: pA2 (converted)
In short: (§2)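 Ileal muscle in 10 μM hexamethonium chloride. Tissue conditioned with a single antagonist dose for 10 min before cumulative dose-response curves to the pyridinium agonist. Points are means of equipotent agonist concentrations giving standard responses, from 6–8 experiments.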

Cavia porcellus [3] = experiment: Non-competitive antagonist activity at muscarinic acetylcholine receptor in guinea pig ileum assessed as inhibition of 1-(2-acetoxyethyl)pyridinium iodide-induced longitudinal muscle contraction at 0.1 uM administered 10 mins prior to 1-(2-acetoxyethyl)pyridinium iodide induction measured every 20 mins in presence of 10 uM competitive nicotinic antagonist hexamethonium chloride; format: tissue-based; in short: as §2
Cavia porcellus [4] = organism: Cavia porcellus; experiment: Agonist activity at muscarinic acetylcholine receptor in guinea pig ileum assessed as longitudinal muscle contraction at 10^-6 M in presence of 10 uM competitive nicotinic antagonist hexamethonium chloride relative to control; format: tissue-based
Cavia porcellus [5] = organism: Cavia porcellus; experiment: Agonist activity at muscarinic acetylcholine receptor in guinea pig ileum assessed as longitudinal muscle contraction measured every 20 mins in presence of 100 uM competitive nicotinic antagonist hexamethonium chloride; format: tissue-based
In short: (§3)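 Isolated ileal muscle, cumulative agonist dose-response curves built every 20 min, read as contraction. pD2 derived; n = 15. Hexamethonium either left out of the bath or raised from 10 to 100 μM.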

[6] = biological target: Acetylcholinesterase (Electrophorus electricus) (UniProt O42275); settings: 10^-6 M
Acetylcholinesterase (Electrophorus electricus), sequence (O42275 24-633 limits assumed): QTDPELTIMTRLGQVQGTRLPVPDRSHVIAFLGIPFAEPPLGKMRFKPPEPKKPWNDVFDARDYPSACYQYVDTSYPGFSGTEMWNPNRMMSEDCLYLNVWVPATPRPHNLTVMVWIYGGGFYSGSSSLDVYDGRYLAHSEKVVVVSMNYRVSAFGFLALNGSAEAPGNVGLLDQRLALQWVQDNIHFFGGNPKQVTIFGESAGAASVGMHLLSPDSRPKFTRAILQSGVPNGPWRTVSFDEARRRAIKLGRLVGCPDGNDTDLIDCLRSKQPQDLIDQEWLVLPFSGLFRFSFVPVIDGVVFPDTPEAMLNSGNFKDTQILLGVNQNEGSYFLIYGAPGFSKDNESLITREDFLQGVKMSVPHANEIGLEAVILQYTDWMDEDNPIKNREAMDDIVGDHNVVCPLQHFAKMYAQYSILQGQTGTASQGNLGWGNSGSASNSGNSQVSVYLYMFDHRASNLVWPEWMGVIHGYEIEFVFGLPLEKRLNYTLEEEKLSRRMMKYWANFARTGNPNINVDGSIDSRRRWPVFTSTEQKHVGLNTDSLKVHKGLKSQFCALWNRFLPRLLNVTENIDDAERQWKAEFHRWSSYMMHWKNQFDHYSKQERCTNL

Cavia porcellus [7] = organism: Cavia porcellus; experiment: Agonist activity at muscarinic acetylcholine receptor in guinea pig ileum assessed as longitudinal muscle contraction measured every 20 mins in presence of 10 uM competitive nicotinic antagonist hexamethonium chloride; format: tissue-based
In short: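 Isolated ileal muscle in a bath with 10 μM hexamethonium chloride to block ganglionic stimulation. Cumulative concentration-response curves to the test agonist and to acetyl-β-methylcholine (reference agonist) were built alternately on one preparation every 20 min. pD₂ was derived from the curves, n = 15 per drug, means ± SD.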

Cavia porcellus [8] = organism: Cavia porcellus; experiment: Agonist activity at muscarinic acetylcholine receptor in guinea pig ileum assessed as longitudinal muscle contraction measured every 20 mins in presence of 0.05 uM physostigmine; format: tissue-based
Cavia porcellus [9] = organism: Cavia porcellus; experiment: Agonist activity at muscarinic acetylcholine receptor in guinea pig ileum assessed as longitudinal muscle contraction measured every 20 mins in absence of 10 uM competitive nicotinic antagonist hexamethonium chloride; format: tissue-based; in short: as §3
Cavia porcellus [10] = organism: Cavia porcellus; experiment: Agonist activity at muscarinic acetylcholine receptor in guinea pig ileum assessed as longitudinal muscle contraction at 10^-4 in presence of 10 uM competitive nicotinic antagonist hexamethonium chloride relative to control; format: tissue-based
[11] = biological target: Acetylcholinesterase (Electrophorus electricus) (UniProt O42275); experiment: Inhibition of electric eel acetylcholinesterase using acetylcholine as substrate at 10^-5 M relative to control
In short: (§4)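 Electric eel AChE; substrate 1 mM ACh. Inhibition taken as the lowered rate of ACh decomposition, measured by pH-stat titration. Six experiments per value, reported as means ± SD.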

Cavia porcellus [12] = organism: Cavia porcellus; experiment: Agonist activity at muscarinic acetylcholine receptor in guinea pig ileum assessed as longitudinal muscle contraction at 3 x 10^-4 M in presence of 10 uM competitive nicotinic antagonist hexamethonium chloride relative to control; format: tissue-based
[13] = biological target: Acetylcholinesterase (Electrophorus electricus) (UniProt O42275); experiment: Inhibition of electric eel acetylcholinesterase using acetylcholine as substrate at 3 x 10^-4 M relative to control; in short: as §4
[14] = Toxicity in NMRI mouse; format: organism-based; settings: in vivo
Cavia porcellus [15] = organism: Cavia porcellus; experiment: Agonist activity at muscarinic acetylcholine receptor in guinea pig ileum assessed as longitudinal muscle contraction at 10^-5 M in presence of 10 uM competitive nicotinic antagonist hexamethonium chloride relative to control; format: tissue-based
Cavia porcellus [16] = organism: Cavia porcellus; experiment: Agonist activity at muscarinic acetylcholine receptor in guinea pig ileum assessed as longitudinal muscle contraction at 3 x 10^-5 M in presence of 10 uM competitive nicotinic antagonist hexamethonium chloride relative to control; format: tissue-based
[17] = biological target: Acetylcholinesterase (Electrophorus electricus) (UniProt O42275); experiment: Inhibition of electric eel acetylcholinesterase using acetylcholine as substrate at 10^-3 M relative to control; in short: as §4
Cavia porcellus [18] = organism: Cavia porcellus; experiment: Agonist activity at muscarinic acetylcholine receptor in guinea pig ileum assessed as longitudinal muscle contraction at 10^-3 M in presence of 10 uM competitive nicotinic antagonist hexamethonium chloride relative to control; format: tissue-based
[19] = biological target: Acetylcholinesterase (Electrophorus electricus) (UniProt O42275); experiment: Inhibition of electric eel acetylcholinesterase using acetylcholine as substrate at 3 x 10^-5 M relative to control; in short: as §4

SMILES	Kb [1] [µM]	Kb [2] [µM]	Activity (Cavia porcellus [5])	pD2 (Cavia porcellus [7])	Activity (Cavia porcellus [8])	Activity (Cavia porcellus [9])	LD50 [14] [µmol/kg]	further results
CC[N+](C)(C)CCOC(=O)C(O)(c1ccccc1)c1ccccc1 [LACHESINE CHLORIDE]	0.0024	0.00219	–	–	–	–	–	inhibition (Cavia porcellus [3]): Active
CC(=O)OCC[n+]1ccccc1	–	–	Active	4.62	Active	Active	–	%max (Cavia porcellus [4]): 0%; inhibition [6]: 23.9%; %max (Cavia porcellus [10]): 89%
CC(=O)OC(C)C[N+](C)(C)C (configuration not stated)	–	–	Active	7.02	Active	Active	–	–
CC(=O)OCC[n+]1ccc(C(C)(C)C)cc1.[Br-]	37.2	30.2	–	–	–	–	2000	inhibition [11]: 32.3%; %max (Cavia porcellus [12]): 0%; inhibition [13]: 66.2%; %max (Cavia porcellus [15]): 0%
CC(=O)OCC[n+]1ccc(C)cc1.[Br-]	372	–	–	–	–	–	2000	%max (Cavia porcellus [16]): 0%; inhibition [17]: 77.4%; %max (Cavia porcellus [18]): 0%; inhibition [19]: 42.5%
